XBP1 UPR activ = adaptive UPR (XBP1) activation; CHO-XBP1 luciferase reporter, IRE1-XBP1 UPR activation, luminescence; percent of tunicamycin response, DMSO as zero; activation, % at 20 µM; 330,000 tested, 0.33% active; AID 463104;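 active = versus positive control, 20 µM dose yields 30% or more activation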;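 note: 100% = tunicamycin at 10 µg/mL and 0% = DMSO only wells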
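Assay system: IRE1-XBP1 luciferase reporter CHO line. Input: 1000 cells/well. Buffer or medium: F12 with 10% serum. Doses: 20 µM, 1% DMSO. Times: overnight seeding at 37 °C, 6 h compound treatment at 37 °C. Technique: Steady-Glo luciferase glow luminescence, 10 min after reagent addition.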
MPTP block = permeability transition pore inhibition | 360,000 tested, 1.4% active | inhibition, % at 10 µM | isolated mouse mitochondria, Ca2+ swelling absorbance, 30 min;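 active = inhibition of 50% or more, scaled per plate between neutral and stimulator controls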;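 note: 0% = DMSO wells given calcium and 100% = 1 mM EGTA wells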
aDG glyco act = increases alpha dystroglycan glycosylation; activation, % at 10 µM; Pro5-aDG cells, alpha-DG glycosylation AlphaScreen (IIH6); 0% Pro5, 100% B10-LARGE cell signal; AID 624168; 360,000 tested, 0.22% active;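 active = activation of at least 8% versus controls, or a plate z-score of at least 8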;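 note: Pro5 are CHO cells carrying HIG-tagged alpha-DG that lacks glycosylation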
CHOP UPR activ = apoptotic UPR (CHOP) activation; CHO-CHOP luciferase reporter, luminescence; percent of tunicamycin response over DMSO baseline; activation, % at 10 µM; 330,000 tested, 0.34% active;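 active = at 10 µM dose, activation of 40% or more, normalized to positive control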;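 note: 100% = tunicamycin at 10 µg/mL and 0% = DMSO alone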
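Test system: CHO-CHOP cells, stable luciferase reporter of PERK-eIF2a-CHOP signalling | Quantity: 500 CHO-CHOP cells per well | Buffer or medium: F12 plus 10% serum | Compound dosing: 10 µM single point, 0.5% DMSO | Schedule: 6 h compound treatment, 37 °C | Signal: Luciferase luminescence | Control set: Tunicamycin high control, DMSO low control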
NR3A LBD binder = modulates the human NR3A ligand-binding domain; NR3A LBD differential scanning fluorimetry, Tm shift; 0% = protein alone, 100% = glycine-bound protein; 340,000 tested, 2.5% active; Tm shift relative to glycine control, % at 25 µM;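 active = melting temperature shift of at least 10% of the positive control shift, at one fixed dose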
CHOP inhibitor = inhibitors of CHOP induction in ER stress response. CHO-K1 CHOP-promoter luciferase, tunicamycin-induced, 15-18 h. inhibition, % at 10 µM. 220,000 tested, 3.8% active. AID 2732;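 active = compounds that reduced the stress-induced luciferase reporter signal by more than about 70% of percent inhibition, limit read from the data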;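 note: 0% = tunicamycin plus vehicle and 100% = wells without tunicamycin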
CHOP confirm = confirmation of CHOP induction inhibitors. shares compounds with CHOP inhibitor. CHO-CHOP promoter luciferase reporter, tunicamycin-induced, luminescence. inhibition, % at 10 µM. 2,100 tested, 45% active. AID 504437;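 active = mean of three repeat readings of reporter signal inhibition above a set limit, cut at about 70% in these data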;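 note: 0% = tunicamycin plus vehicle and 100% = wells lacking tunicamycin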
Active calls of the source: *. Only some compounds are listed: those with a hit (about 5.6% of all), similar ones and a draw of the others.

Cc1cc(/C=N/n2cnnc2)c(C)n1-c1ccc(Cl)cc1 was read as XBP1 UPR activ 2, MPTP block 0, aDG glyco act 0, CHOP UPR activ -1, NR3A LBD binder 0 and CHOP inhibitor 12.
Screening CC(C)(C)C(=O)Nc1ccc(/C=C/C(=O)c2ccco2)cc1 returned XBP1 UPR activ -9, MPTP block 1, aDG glyco act 0, CHOP UPR activ 2 and NR3A LBD binder -9.
CCOc1ccc(CCNC(=O)Nc2ccccc2C)cc1OCC was read as XBP1 UPR activ -4, MPTP block 1, aDG glyco act 0, CHOP UPR activ 2 and NR3A LBD binder 4.
`CCOC(=O)C(=CNc1cc(C)nn1-c1ccc(Cl)cc1)C(=O)OCC` gave XBP1 UPR activ -2, MPTP block -2, aDG glyco act 1, CHOP UPR activ 4, NR3A LBD binder 2, CHOP inhibitor 104* and CHOP confirm 14.
Screening O=C(Nc1cccc(NC(=O)c2c(F)cccc2F)n1)c1c(F)cccc1F returned XBP1 UPR activ 1, MPTP block 0, aDG glyco act 0, CHOP UPR activ -1 and NR3A LBD binder -11.
Screening COC(=O)[C@@]1(Cc2ccc(F)cc2)[C@H]2c3cc(C(=O)N(C)C)n(Cc4ccc(C)c(F)c4F)c3C[C@H]2CN1C(=O)c1ccccc1 returned MPTP block 0 and aDG glyco act 0.
For CC(=O)c1ccc(N2CCN(C(=O)c3cccs3)C(C)C2)c(F)c1 (stereo not given) the results were XBP1 UPR activ 0, MPTP block 0, aDG glyco act 0, CHOP UPR activ -1 and NR3A LBD binder 2.
For Clc1ccccc1/C=N/NC1=Nc2cccc3cccc1c23 the results were XBP1 UPR activ 15, MPTP block -1, aDG glyco act 0, CHOP UPR activ 8, NR3A LBD binder 19*, CHOP inhibitor 98* and CHOP confirm -22.
For CC(=O)Oc1cc2oc(=O)c3c(c2cc1Cl)CCC3 the results were XBP1 UPR activ -2, MPTP block 1, aDG glyco act 0, CHOP UPR activ 1, NR3A LBD binder 2, CHOP inhibitor 99* and CHOP confirm 6.
`COc1ccc(CC(=O)NNC(=S)Nc2ccccc2)cc1Br` gave XBP1 UPR activ 3, MPTP block 0, aDG glyco act 0, CHOP UPR activ 1, NR3A LBD binder -19 and CHOP inhibitor 2.
O=C(NCc1cccc(Cl)c1)C1Cc2c(-c3ccc(Cl)cc3)ccnc2O1 (stereo not given) was read as MPTP block 1 and aDG glyco act 0.
`CCCCOC(=O)c1ccc(NC(=O)c2ccoc2C)cc1` gave XBP1 UPR activ -1, MPTP block 15, aDG glyco act 0, CHOP UPR activ 7, NR3A LBD binder -8, CHOP inhibitor 101* and CHOP confirm 47.
CCN1/C(=C/C=C/C=C/c2sc3ccccc3[n+]2CC)Sc2ccccc21 was read as XBP1 UPR activ -8, CHOP UPR activ 10, CHOP inhibitor 104* and CHOP confirm 119*.
Screening O=c1[nH]nc(-c2ccccc2)c2ccccc12 returned XBP1 UPR activ -2, MPTP block 1, aDG glyco act 0, CHOP UPR activ -1, NR3A LBD binder -3 and CHOP inhibitor -4.
`Cc1ccc(NN2C(=O)C=C(c3ccc(Cl)cc3)C2=O)cc1` gave XBP1 UPR activ -11, MPTP block 0, aDG glyco act 0, CHOP UPR activ -5, NR3A LBD binder 5, CHOP inhibitor 108* and CHOP confirm 140*.
Screening CC(=O)N(Cc1c(C)nn(-c2ccccc2)c1Cl)c1ccc(Cl)cc1 returned XBP1 UPR activ -2, MPTP block 0, aDG glyco act 0, CHOP UPR activ -1, NR3A LBD binder -1 and CHOP inhibitor 2.
`CCOC(=O)c1ccc(NC(=S)N2CCC(C(N)=O)CC2)cc1` gave XBP1 UPR activ 0, MPTP block 1, aDG glyco act 0, CHOP UPR activ 2, NR3A LBD binder -7 and CHOP inhibitor 30.
CC(C)CCSc1nc2c(c(=O)[nH]c(=O)n2C)n1CCCc1ccccc1 was read as XBP1 UPR activ 4, MPTP block 2, aDG glyco act 0, CHOP UPR activ -1, NR3A LBD binder 3, CHOP inhibitor 105* and CHOP confirm 106*.
`S=c1[nH]nc(C2CCCCC2)n1/N=C/C(Cl)=C\c1ccccc1` gave XBP1 UPR activ 6, MPTP block 3, aDG glyco act 0, CHOP UPR activ 0, NR3A LBD binder -11, CHOP inhibitor 102* and CHOP confirm 29.
Cc1cccc(C(=O)N=c2sccn2C)c1[N+](=O)[O-] was read as XBP1 UPR activ 2, MPTP block -1, aDG glyco act 0, CHOP UPR activ 6 and NR3A LBD binder 2.
For Cc1cccc2cc3c(nc12)SC(=NCC1CCCO1)N(Cc1ccco1)C3 (stereo not given) the results were XBP1 UPR activ 1, MPTP block 0, aDG glyco act 0, CHOP UPR activ 3, NR3A LBD binder -3, CHOP inhibitor 103* and CHOP confirm 48.
Screening Cc1cc(C)c(S(=O)(=O)NCCn2ccc3ccccc32)c(C)c1 returned XBP1 UPR activ -1, MPTP block 2, aDG glyco act 0, CHOP UPR activ 0, NR3A LBD binder -2, CHOP inhibitor 107* and CHOP confirm 24.
Screening COc1ccc(CCN2C(=O)c3[nH]nc(-c4ccccc4O)c3C2c2cccc(Cl)c2)cc1 (stereo not given) returned XBP1 UPR activ 6, MPTP block 11, aDG glyco act 0, CHOP UPR activ 2, NR3A LBD binder 15*, CHOP inhibitor 104* and CHOP confirm 88*.
For O=C(NNC(=S)NC(=O)c1cccs1)c1ccc(O)cc1 the results were XBP1 UPR activ -1, MPTP block 0, aDG glyco act 0, CHOP UPR activ 2 and NR3A LBD binder -5.
`O=C(N/N=C/c1ccccc1Cl)c1n[nH]c2c1CCCC2` gave XBP1 UPR activ -5, MPTP block 1, aDG glyco act 0, CHOP UPR activ -9, NR3A LBD binder -1, CHOP inhibitor 107* and CHOP confirm 83*.

High-throughput results: PubChem BioAssay, several laboratories
